Screening data as filed in PubChem.
In the library only some 2.2% were active in any assay of this set; here they are far more common.
PvdQ inh – P. aeruginosa PvdQ acylase inhibitors, primary screen, biochemical, fluorescence, plate reader and imaging, single point; 340,000 compounds, 0.063% hits; purified PvdQ acylase; AID 488965, 2010; inhibition, % at 10 µM; PvdQ acylase [Pseudomonas aeruginosa LESB58]; in the data active = inhibition above about 30%, passing the limit was not always enough;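 note: 0% = vehicle neutral wells and 100% = reference inhibitor wells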
IMP-1 inh – IMP-1 metallo-beta-lactamase inhibitors, primary screen, biochemical, epi-absorbance readout, Pseudomonas aeruginosa enzyme | purified IMP-1, nitrocefin hydrolysis, epi-absorbance fluorescence | inhibition, % at 5.6 µM | 290,000 compounds, 0.45% hits;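 active = inhibition above the mean plus 3 SD of all compounds in the same screening run, cut at about 4.5% in these data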;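 note: 0% = IMP-1 with DMSO and 100% = DMSO wells lacking enzyme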
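Material – recombinant IMP-1 enzyme, purified · Amount – IMP-1 0.2 nM before substrate addition · Medium – HEPES buffer pH 7.1 with ZnSO4 and Brij 35 · Timing – 25 °C, 15 min preincubation, 25 min reaction · Measured by – plate fluorescence quenching by hydrolysis product, ex 480/em 530 nm · Read-out – percent enzyme inhibition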
VIM-2 inhibitor – VIM-2 metallo-beta-lactamase inhibitors, primary screen, biochemical, epi-absorbance readout, Pseudomonas aeruginosa enzyme; purified VIM-2, nitrocefin hydrolysis, epi-absorbance fluorescence; inhibition, % at 5.6 µM; 290,000 compounds, 0.89% hits;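 active = inhibition above the mean of all tested compounds plus 3 SD, cutoff set per screening run, cut at about 7.5% in these data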;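 note: red hydrolysis product quenches plate fluorescence so inhibitors raise well fluorescence; 0% = enzyme with DMSO and 100% = DMSO without enzyme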
Yeast superoxide – reduction of superoxide in aged yeast, primary screen, HTS | AID 2690, 2010 | 330,000 compounds, 0.18% hits | superoxide response (% of plate mean), % at 10 µM | S. cerevisiae aged cells, superoxide DHE fluorescence; active compounds read low;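 active = superoxide response under a set limit, about three screen SD below normal, cut at about 65% in these data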;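 note: yeast aged for seven days with compound at 30 °C before DHE staining; 100% = average MFI of all compound-treated wells on the plate with controls excluded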
PHOSPHO1 block – PubChem AID 1565; inhibition, % at 13.3 µM; recombinant PHOSPHO1, absorbance phosphatase assay; 290,000 compounds, 1.1% hits; Phosphoethanolamine/phosphocholine phosphatase (Homo sapiens), Q8TCT1; in the data active = inhibition above about 60%
Target sequence (Q8TCT1 whole entry, looked up): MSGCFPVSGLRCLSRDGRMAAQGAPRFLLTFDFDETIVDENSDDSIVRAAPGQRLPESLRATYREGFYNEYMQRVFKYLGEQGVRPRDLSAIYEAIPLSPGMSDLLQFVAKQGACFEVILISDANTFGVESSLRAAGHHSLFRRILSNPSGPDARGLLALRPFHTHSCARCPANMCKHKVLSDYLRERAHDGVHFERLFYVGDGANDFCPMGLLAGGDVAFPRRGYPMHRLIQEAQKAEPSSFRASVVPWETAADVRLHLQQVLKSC
CR mimetic CP – superoxide lowering in aged yeast cells, confirmation, cherry picked compounds; shares compounds with Yeast superoxide; S. cerevisiae aging, superoxide DHE fluorescence; active compounds read low; superoxide response (% of plate), % at 10 µM; 850 compounds, 1% hits; AID 434994, 2010;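 active = superoxide signal below 65% of the plate average of sample wells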;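 note: cells aged with compound for 7 days at 30 degrees C before staining; 100% equals mean DHE fluorescence of all compound wells on the plate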
DHE fluor count – DHE quenching or ROS scavenging interference in aged yeast, artefact control for yeast caloric restriction mimetic project, S. cerevisiae BY4741, flow cytometry; shares compounds with Yeast superoxide; DHE fluorescence; active compounds read low; fluorescence response, % at 10 µM; 850 tested, under 10 active; AID 435000, 2010;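 active = fluorescence response below 15%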;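 note: percent of the mean fluorescence averaged over all compound wells on the plate; lower means stronger quenching of DHE signal or ROS scavenging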
The depositor's hits bear a star; nt = no result given.

SMILES | PvdQ inh | IMP-1 inh | VIM-2 inhibitor | Yeast superoxide | PHOSPHO1 block | CR mimetic CP | DHE fluor count
Cc1cc(NC(=O)c2ccc(Br)o2)ccc1NC(=O)c1ccco1 | -13.2 | -3.8 | -1.3 | 101.9 | 14.6 | nt | nt
COc1ccccc1OCC(=O)N1CCN(S(=O)(=O)c2ccc(Cl)cc2)CC1 | -5.0 | nt | nt | nt | nt | nt | nt
Fc1cccc(Nc2nc3ccccc3n3cnnc23)c1 | 4.3 | -0.8 | 1.7 | 105.3 | nt | nt | nt
Cc1cccc(N(O)C(=O)Nc2cccc(Cl)c2)c1 | -36.7 | -0.1 | 3.9 | 93.0 | -0.8 | nt | nt
COc1ccc(S(=O)(=O)Nc2noc3ccccc23)cc1OC | -11.2 | 0.0 | 1.3 | 53.8* | 24.8 | 82.7 | 96.7
C[C@@H](C(=O)OCC(=O)NCCc1ccc(S(N)(=O)=O)cc1)N1C(=O)C2CCCCC2C1=O (some centres not stated) | -4.6 | -1.9 | -1.4 | 65.4* | 1.1 | 101.2 | 94.3
N#C/C(=N\Nc1ccc(S(=O)(=O)N2CCOCC2)cc1)C(N)=S | 9.3 | -3.5 | -3.8 | 93.0 | 42.1 | nt | nt
O=C1OC(=O)C2C3CCC(O3)C12 (configuration not stated) | nt | nt | nt | 94.3 | nt | nt | nt
COc1ccc2nc(Nc3nc(C)c(CCC(C)C)c(=O)[nH]3)nc(C)c2c1 | 6.7 | -3.2 | -2.2 | 65.3* | 7.3 | 121.7 | 108.3
Nc1o[nH]c(=O)c1C1CCCCC1 | 2.3 | nt | nt | nt | nt | nt | nt
CCn1c(SCC(=O)NCc2ccccc2)nc2c(c1=O)SC(C)C2 (configuration not stated) | -18.9 | -0.8 | 0.8 | 108.6 | 30.2 | nt | nt
CC(=O)c1ccc(NS(=O)(=O)c2ccccc2)cc1 | -15.2 | -1.2 | -2.1 | 104.4 | 24.2 | 94.1 | 86.2
CC(C)N1C(=O)C2(OCCCO2)c2cc(Br)ccc21 | -5.1 | 1.0 | 0.5 | 60.3* | nt | 121.8 | 110.3
CC(C)c1ccc(C(C(=O)NC2CCCC2)N(C(=O)c2csnn2)C2CC2)cc1 (configuration not stated) | -1.1 | -2.8 | -3.8 | 106.7 | 32.5 | nt | nt
CC(=O)OC1CC2(C)/C(=N\O)CCC2C2CCc3cc(O)ccc3C12 (configuration not stated) | -8.8 | -4.5 | -1.8 | 100.6 | 17.9 | nt | nt
CC1CCCC(NC(=O)CSc2nnc(C(F)(F)F)n2C)C1C (configuration not stated) | -2.6 | nt | nt | 93.1 | nt | nt | nt
Cc1ccc(-c2csc(NC(=O)c3ccc(F)cc3)c2C(=O)O)cc1 | -6.2 | -2.1 | -1.9 | 64.5* | 14.0 | 86.7 | 104.9
CN(Cc1ccccc1)C(=O)COc1cccnc1[N+](=O)[O-] | -10.2 | -2.9 | 0.7 | 116.5 | 42.2 | nt | nt
Cn1c(=O)c2[nH]c(-c3cccnc3)nc2n(C)c1=O | -9.8 | -1.0 | 0.6 | 58.0* | 7.6 | 90.9 | 91.9
CC(C)(C)OC(=O)N[C@H]1C=C[C@@H](OC(=O)CC(=O)OCC(F)(F)F)C1 | -15.1 | nt | nt | 92.6 | nt | nt | nt
CC(=O)N1CCN(C(=O)c2ccc3c(c2)S(=O)(=O)c2ccccc2C3=O)CC1 | -1.8 | -2.1 | -1.1 | 47.1* | 26.5 | 95.0 | 99.0
Cc1ccc(NC(=O)c2ccc(=O)n(CC(=O)Nc3c(C)cc(C)cc3C)n2)cc1 | -6.7 | 0.7 | -1.9 | 98.4 | 24.0 | nt | nt
CSc1ccccc1C(=O)NC1CCCCC1 | 8.7 | -0.3 | -1.9 | 98.8 | -9.1 | nt | nt
C[C@H]1CN([C@@H](C)CO)C(=O)c2cccc(NC(=O)C3CC3)c2O[C@H]1CN(C)S(=O)(=O)c1ccccc1 | -10.1 | nt | nt | 105.4 | nt | nt | nt
Cc1ccc(-c2nc(Nc3cccc(O)c3)c3ccccc3n2)cc1 | -15.3 | -1.5 | 0.9 | 100.6 | 19.9 | nt | nt
SMILES | PvdQ inh | IMP-1 inh | VIM-2 inhibitor | Yeast superoxide | PHOSPHO1 block | CR mimetic CP | DHE fluor count
O=C(CN(c1ccc2c(c1)OCCO2)S(=O)(=O)c1ccccc1)NCc1ccc(Cl)cc1 | -3.6 | -2.2 | -4.9 | 61.8* | 3.4 | 101.5 | 91.4
CN(CC(O)Cn1c2ccccc2c2ccccc21)S(C)(=O)=O (configuration not stated) | 11.9 | -2.1 | -1.6 | 100.8 | 27.9 | 100.7 | 96.9
O=C(NN1C(=O)C2C3c4ccccc4C(c4ccccc43)[C@@H]2C1=O)c1ccccc1 (some centres not stated) | -17.1 | -0.8 | -0.4 | 99.3 | 0.1 | nt | nt
COc1ccc(S(=O)(=O)Nc2noc3ccccc23)cc1 | -9.6 | -2.0 | -0.8 | 101.9 | nt | nt | nt
CCN(C(=S)NC(=O)c1ccccc1Br)C1CCCCC1 | -9.3 | -1.1 | -1.8 | 85.5 | -13.0 | nt | nt
COc1cc(OC)cc(C(=O)O/N=C(\N)c2ccncc2)c1 | -1.8 | -1.6 | -1.7 | 61.6* | -7.4 | 111.9 | 109.9
CCOc1ccc(S(=O)(=O)NCCc2ccccn2)cc1 | -1.4 | nt | nt | 82.5 | nt | nt | nt
CC1(NC(=O)Cc2c(F)cccc2Cl)CCS(=O)(=O)C1 (configuration not stated) | -16.2 | nt | nt | 93.9 | nt | nt | nt
CCc1nc(SCC(=O)OC)c2c3c(sc2n1)COC(C)(C)C3 | -18.8 | -2.6 | 0.8 | 90.9 | 24.8 | nt | nt
CCNc1nnc(SCC(=O)N2c3ccccc3NC(=O)CC2C)s1 (configuration not stated) | -4.9 | nt | nt | 108.8 | nt | nt | nt
Nc1ccccc1N1CCN(C(=O)c2ccccc2)CC1 | -17.0 | -1.1 | 1.0 | 97.6 | 5.7 | 99.7 | 113.1
CN(CC(=O)Nc1ccccc1C(F)(F)F)C(=O)CN1C(=O)C2CCCCC2C1=O (configuration not stated) | -12.3 | nt | nt | 122.6 | nt | nt | nt
O=C(NC(=S)NNC(=O)c1cnccn1)c1ccc(Cl)cc1 | -6.3 | -3.7 | -4.6 | 52.7* | -59.2 | 111.5 | 92.5
O=C(CSc1ccc(-c2cccnc2)nn1)Nc1ccccc1C(F)(F)F | -12.4 | -2.1 | -2.6 | 91.6 | 41.8 | 100.8 | 90.6
COc1ccc(/C=C2\SC(N3CCCCC3)=NC2=O)cc1 | -12.5 | 2.4 | 1.4 | 55.1* | 29.2 | 98.4 | 99.1
CN(C(=O)CSc1nc(O)cc(=O)n1-c1ccccc1F)c1ccccc1 | 5.1 | -1.8 | -1.7 | 49.7* | 37.6 | 107.0 | 106.8
COc1ccccc1NC(=O)CSc1ccc(-c2ccccn2)nn1 | 3.7 | -4.8 | -0.9 | 112.8 | 24.0 | 100.6 | 97.4
CCc1c(C)nc2cc(-c3ccc(Cl)cc3)[nH]n2c1=O | -8.7 | -5.8 | -4.4 | 92.0 | -22.9 | 99.1 | 96.9
COc1ccc(CN2CCN(Cc3ccc(Br)cc3)CC2)c(OC)c1OC | -20.0 | 1.2 | 0.2 | 45.9* | 22.9 | 93.8 | 89.0
NC(=O)Cn1c(=O)n(CCC(=O)Nc2ccc(F)cc2)c(=O)c2sccc21 | -15.0 | -5.0 | -3.1 | 108.0 | 56.2 | nt | nt
Cc1c(C(=O)OCC(=O)Nc2ccc(C(N)=O)cc2)cccc1[N+](=O)[O-] | -14.1 | -1.8 | -1.0 | 108.4 | 12.3 | nt | nt
COc1ccc(CCC(=O)NNC(=S)Nc2cccc(C(C)=O)c2)cc1 | 8.4 | -3.4 | 3.8 | 103.4 | -102.8 | nt | nt
